One block for each molecule: values may come before it. Calls of active or inactive are those of the source. No cut-off for these calls is given here.
Columns and labels:
[1] = molecular target: B-cell lymphoma 6 protein (Homo sapiens, UniProt P41182, C67R/C84N/C8Q); assay: Inhibition of recombinant human C-terminal GST-tagged BCL6 BTB domain C8Q/C67R/C84N triple mutant expressed in Escherichia coli BL21 (DE3) cells assessed as reduction in SMRT/BTB domain interaction incubated for 1 hr by HTRF assay
SUD4 [2] = assay: Antiproliferative activity against human SUDHL4 cells assessed as reduction in cell viability incubated for 72 hrs by CCK8 assay; settings: SU-DHL-4, 72 h
Farage [3] = assay: Antiproliferative activity against human Farage cells assessed as reduction in cell viability incubated for 72 hrs by CCK8 assay
DOHH-2 = assay: Antiproliferative activity against human DOHH2 cells assessed as reduction in cell viability incubated for 72 hrs by CCK8 assay; settings: DOHH-2, 72 h
OCI-Ly7 = assay: Antiproliferative activity against human OCI-LY7 cells assessed as reduction in cell viability incubated for 72 hrs by CCK8 assay; settings: OCI-Ly7, 72 h
Toledo [4] = assay: Antiproliferative activity against BCL6-negative human Toledo cells assessed as reduction in cell viability incubated for 72 hrs by CCK8 assay
L02 = assay: Cytotoxicity against human LO2 cells assessed as reduction in cell viability incubated for 72 hrs by CCK8 assay; settings: L02, 72 h
[5] = Cytotoxicity against HAF cells assessed as reduction in cell viability incubated for 72 hrs by CCK8 assay; settings: Homo sapiens
NCM460 = assay: Cytotoxicity against human NCM460 cells assessed as reduction in cell viability incubated for 72 hrs by CCK8 assay; settings: NCM460, 72 h
PNT1A = assay: Cytotoxicity against human PNT1A cells assessed as reduction in cell viability incubated for 72 hrs by CCK8 assay
SUD4 [6] = assay: Induction of apoptosis in human SUDHL4 cells assessed as late apoptotic cells at 0.625 uM incubated for 48 hrs by annexin V-FITC and propidium iodide staining based flow cytometry analysis (reference value: 1.39%); format: functional
SUD4 [7] = assay: Induction of apoptosis in human SUDHL4 cells assessed as late apoptotic cells at 1.25 uM incubated for 48 hrs by annexin V-FITC and propidium iodide staining based flow cytometry analysis (reference value: 1.39%); format: functional
SUD4 [8] = assay: Induction of apoptosis in human SUDHL4 cells assessed as late apoptotic cells at 2.5 uM incubated for 48 hrs by annexin V-FITC and propidium iodide staining based flow cytometry analysis (reference value: 1.39%); format: functional
SUD4 [9] = assay: Induction of apoptosis in human SUDHL4 cells assessed as early apoptotic cells at 0.625 uM incubated for 48 hrs by annexin V-FITC and propidium iodide staining based flow cytometry analysis (reference value: 2.62%); format: functional
SUD4 [10] = assay: Induction of apoptosis in human SUDHL4 cells assessed as early apoptotic cells at 1.25 uM incubated for 48 hrs by annexin V-FITC and propidium iodide staining based flow cytometry analysis (reference value: 2.62%); format: functional
SUD4 [11] = assay: Induction of apoptosis in human SUDHL4 cells assessed as early apoptotic cells at 2.5 uM incubated for 48 hrs by annexin V-FITC and propidium iodide staining based flow cytometry analysis (reference value: 2.62%); format: functional
Mus musculus [12] = assay: In vivo inhibition of GC formation in NP-CGG immunized C57BL/6 mouse assessed as splenic GC B cells (GL7+FAS+B220+) at 50 mg/kg/day, ip for 12 days starting from 2 days after NP-CGG addition by flow cytometry (reference value: 1.97%); format: functional; set-up: scale not given: the % may be the effect or the level left
Farage [13] = assay: Antiproliferative activity against human Farage cells transfected with lentivirus expressing BCL6 shRNA assessed as reduction in cell viability at 10 to 80 uM incubated for 72 hrs by CCK8 assay; format: functional, cell-based
Farage [14] = assay: Antiproliferative activity against human Farage cells transfected with empty vector lentivirus assessed as reduction in cell viability at 10 to 80 uM incubated for 72 hrs by CCK8 assay; format: functional, cell-based
Procedure, shortened: (§1)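 Lentivirus made by transfection; supernatant collected at 48 h and 72 h. DLBCL cells infected with virus plus 8 μg/mL polybrene for 48 h, then selected in RPMI 1640 with 2 μg/mL puromycin. Transduced cells seeded at 2 × 10⁴ cells/well and exposed to compound for 72 h. CCK8 added, 1-2 h at 37 °C, absorbance read at 450 nm. Run in triplicate.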

Toledo [15] = assay: Antiproliferative activity against human Toledo cells transfected with lentivirus overexpressing BCL6 assessed as reduction in cell viability up to 20 uM incubated for 72 hrs by CCK8 assay; format: functional, cell-based; procedure, shortened: as §1
Mus musculus [16] = species: Mus musculus; settings: C57BL/6, 50 mg/kg
SUD4 [17] = assay: Antiproliferative activity against human SUDHL4 cells assessed as living cells and S phase cells at 2.5 uM incubated for 48 hrs by Edu based flow cytometry analysis (reference value: 48.3%)
SUD4 [18] = assay: Antiproliferative activity against human SUDHL4 cells assessed as living cells and S phase cells at 1.25 uM incubated for 48 hrs by Edu based flow cytometry analysis (reference value: 48.3%)
SUD4 [19] = assay: Antiproliferative activity against human SUDHL4 cells assessed as living cells and S phase cells at 0.625 uM incubated for 48 hrs by Edu based flow cytometry analysis (reference value: 48.3%)
[20] = molecular target: B-cell lymphoma 6 protein (Homo sapiens, UniProt P41182); assay: Binding affinity to lateral groove of BCL6 BTB domain (unknown origin)
Procedure, shortened: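 GST-tagged BCL6 protein was expressed in E. coli BL21(DE3), purified on glutathione Sepharose, dialysed into PBS and used for biolayer interferometry. GST biosensors were hydrated 10 min in kinetics buffer (1× PBS, 0.02% Tween 20), given a 60 s baseline, then loaded with BCL6-GST at 50 ng/mL for 300-600 s. After a second 60 s baseline, sensors were dipped into serially diluted compound.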

Toledo [21] = assay: Antiproliferative activity against human Toledo cells transfected with empty vector lentivirus assessed as reduction in cell viability up to 20 uM incubated for 72 hrs by CCK8 assay; format: functional, cell-based; procedure, shortened: as §1

SMILES: COc1ccc(Nc2nc(N(CC(C)C)CC(C)C)ncc2F)cc1Cl
- IC50 [1]: > 10 µM

SMILES: COc1ccc(Nc2nc(N3C[C@@H](C)N[C@@H](C)C3)ncc2F)cc1NC(=O)c1ccc(Br)o1
- IC50 [1]: > 20 µM

SMILES: COc1cc(Nc2nc(N3C[C@@H](C)N[C@@H](C)C3)ncc2F)ccc1NC(=O)c1ccc(Br)o1
- IC50 [1]: > 10 µM

SMILES: O=C(O)CCN1C(=O)/C(=C2/C(=O)Nc3ccc(Cl)cc32)SC1=S
- IC50 (SUD4 [2]): 51.3 µM
- IC50 (Farage [3]): 33.9 µM
- IC50 (DOHH-2): 35.1 µM
- IC50 (OCI-Ly7): 39 µM
- IC50 (Toledo [4]): 65.3 µM
- IC50 (L02): > 100 µM
- IC50 [5]: > 100 µM
- IC50 (NCM460): > 100 µM
- IC50 (PNT1A): > 100 µM
- Activity (SUD4 [6]): 1.81%
- Activity (SUD4 [7]): 1.73%
- Activity (SUD4 [8]): 1.96%
- Activity (SUD4 [9]): 2.86%
- Activity (SUD4 [10]): 2.62%
- Activity (SUD4 [11]): 3.19%
- Activity (Mus musculus [12]): 0.73%
- Activity (Farage [13]): Active
- Activity (Farage [14]): Active
- Activity (Toledo [15]): Active
- inhibition (Mus musculus [16]): Active
- Activity (SUD4 [17]): 47.4%
- Activity (SUD4 [18]): 45.1%
- Activity (SUD4 [19]): 48.5%

SMILES: O=C(O)CC(C(=O)O)N1C(=O)/C(=C2/C(=O)Nc3ccc(Br)cc32)SC1=S (stereo not drawn)
- Kd [20]: 138 µM

SMILES: COc1cc(Nc2nc(N3C[C@@H](C)N[C@@H](C)C3)ncc2F)ccc1NC(=O)c1ccc(Br)s1
- IC50 [1]: > 10 µM

SMILES: O=C1Cc2cc(Nc3nc(NCc4cccnc4)ncc3Cl)ccc2N1
- IC50 (SUD4 [2]): 24.3 µM
- IC50 (Farage [3]): 33.5 µM
- IC50 (DOHH-2): 47.6 µM
- IC50 (OCI-Ly7): 33.9 µM
- IC50 (Toledo [4]): 39.5 µM
- IC50 (L02): > 100 µM
- IC50 [5]: > 100 µM
- IC50 (NCM460): > 100 µM
- IC50 (PNT1A): > 100 µM
- Activity (SUD4 [6]): 1.89%
- Activity (SUD4 [7]): 1.97%
- Activity (SUD4 [8]): 1.74%
- Activity (SUD4 [9]): 3.11%
- Activity (SUD4 [10]): 3.43%
- Activity (SUD4 [11]): 3.15%
- Activity (Farage [13]): Active
- Activity (Farage [14]): Active
- Activity (Toledo [21]): Active
- Activity (Toledo [15]): Active
- Activity (SUD4 [17]): 41.2%
- Activity (SUD4 [18]): 41.6%
- Activity (SUD4 [19]): 43.4%

More lines, now with the values ahead:

- IC50 [1]: > 10 µM
SMILES: CCCCNc1ncc(F)c(Nc2ccc(OC)c(Cl)c2)n1

- IC50 [1]: > 20 µM
SMILES: COc1ccc(Nc2nc(N3C[C@@H](C)N[C@@H](C)C3)ncc2F)cc1NC(=O)c1ccc(Br)s1

- IC50 [1]: > 10 µM
SMILES: COc1ccc(Nc2nc(N3C[C@H](C)C[C@H](C)C3)ncc2F)cc1Cl

Source: ChEMBL document CHEMBL4376875, “Synthesis and Biological Evaluation of B-Cell Lymphoma 6 Inhibitors of N-Phenyl-4-pyrimidinamine Derivatives Bearing Potent Activities against Tumor Growth” (J Med Chem, 2020)
